Structures are written as SMILES.

Assay [1] concerns U-87 MG. Kind of assay: Ratio of foretinib IC50 to compound IC50 for human U87MG cells after 72 hrs by MTT assay. The assay is classed as functional, U-87MG ATCC. Background: Tetrazolium assays rely on reduction of a dye to a coloured formazan, in cell work by metabolically active cells.
Assay [2] relates to A549. Kind of assay: Ratio of foretinib IC50 to compound IC50 for human A549 cells after 72 hrs by MTT assay. The assay is classed as functional.
The nature of assay [3]: Ratio of foretinib IC50 to compound IC50 for human H460 cells after 72 hrs by MTT assay. In kind it is functional.
For assay [4], the system named is HT-29. Kind of assay: Ratio of foretinib IC50 to compound IC50 for human HT-29 cells after 72 hrs by MTT assay. In kind it is functional.
For assay [5], the target named is Epidermal growth factor receptor (Homo sapiens, UniProt P00533). The assay is described as follows: Inhibition of EGFR (unknown origin) using poly (Glu, Tyr) 4:1 after 30 mins by HTRF assay. In a few lines:
(§1)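 HTRF assay using purified tyrosine kinase proteins in 50 mM HEPES pH 7.0 with DTT, MgCl2, MnCl2 and 0.1% NaN3. The substrate was poly(Glu,Tyr) 4:1 at 20 µg/mL, and ATP was added as a 10 mM solution. Compounds were diluted in 1% DMSO. Reactions ran 30 min at 25 °C and were stopped with Streptavidin-XL665 and Tk antibody cryptate.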
On the technique in general: Time-resolved FRET reads energy transfer from a long-lived donor to a nearby acceptor.

Assay [6] deals with Mast/stem cell growth factor receptor Kit (Homo sapiens, UniProt P10721). The assay is described as follows: Inhibition of c-Kit (unknown origin) using poly (Glu, Tyr) 4:1 after 30 mins by HTRF assay. In a few lines:
as §1

Assay [7] deals with Platelet-derived growth factor receptor beta (Homo sapiens, UniProt P09619). Kind of assay: Inhibition of PDGFRbeta (unknown origin) using poly (Glu, Tyr) 4:1 after 30 mins by HTRF assay. The method in brief:
as §1

In assay [8] the target is T1, Receptor-type tyrosine-protein kinase FLT3 (Homo sapiens, UniProt P36888).
T1 sequence (P36888 whole entry): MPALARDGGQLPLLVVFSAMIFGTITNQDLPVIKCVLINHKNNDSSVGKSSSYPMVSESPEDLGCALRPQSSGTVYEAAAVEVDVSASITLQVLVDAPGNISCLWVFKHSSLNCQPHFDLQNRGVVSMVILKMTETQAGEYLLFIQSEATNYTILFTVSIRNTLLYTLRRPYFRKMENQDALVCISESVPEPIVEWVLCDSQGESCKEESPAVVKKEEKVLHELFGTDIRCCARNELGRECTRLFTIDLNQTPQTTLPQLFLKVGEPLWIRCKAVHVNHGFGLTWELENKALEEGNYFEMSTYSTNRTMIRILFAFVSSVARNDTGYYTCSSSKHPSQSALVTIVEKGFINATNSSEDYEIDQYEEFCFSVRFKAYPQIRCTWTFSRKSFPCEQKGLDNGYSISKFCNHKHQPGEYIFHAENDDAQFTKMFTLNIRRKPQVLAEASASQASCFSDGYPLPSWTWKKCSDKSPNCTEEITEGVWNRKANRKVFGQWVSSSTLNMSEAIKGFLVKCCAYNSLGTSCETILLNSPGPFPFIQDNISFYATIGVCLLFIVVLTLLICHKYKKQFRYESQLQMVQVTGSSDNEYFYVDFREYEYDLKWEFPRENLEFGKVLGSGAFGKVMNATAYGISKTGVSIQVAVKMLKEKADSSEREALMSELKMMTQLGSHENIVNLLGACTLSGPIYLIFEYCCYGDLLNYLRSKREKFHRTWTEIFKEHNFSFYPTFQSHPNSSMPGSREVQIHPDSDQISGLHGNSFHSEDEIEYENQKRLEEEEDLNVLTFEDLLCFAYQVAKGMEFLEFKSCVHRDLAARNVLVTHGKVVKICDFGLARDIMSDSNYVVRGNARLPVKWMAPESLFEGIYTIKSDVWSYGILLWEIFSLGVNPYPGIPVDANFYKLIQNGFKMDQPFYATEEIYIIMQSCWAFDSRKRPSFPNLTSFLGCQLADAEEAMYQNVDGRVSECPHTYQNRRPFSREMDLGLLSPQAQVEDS
The assay is described as follows: Inhibition of Flt-3 (unknown origin) using poly (Glu, Tyr) 4:1 after 30 mins by HTRF assay. The method in brief: as §1

Assay [9] concerns the target Vascular endothelial growth factor receptor 2 (Homo sapiens, UniProt P35968). The assay is described as follows: Inhibition of VEGFR2 (unknown origin) using poly (Glu, Tyr) 4:1 after 30 mins by HTRF assay. The method in brief: as §1
The nature of assay [10]: Cytotoxicity against human U87MG cells after 72 hrs by MTT assay. The assay is classed as functional, cell-based, U-87MG ATCC. Conditions: U-87 MG. In a few lines: (§2)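 Cells were grown in MEM with 10% FBS and seeded at about 4×10^3 cells per well, then held 24 h at 37 °C in 5% CO2. Compounds were added and the cells cultured 72 h. MTT was added to 5 µg/mL final for 4 h at 37 °C, and the formazan was dissolved in DMSO. IC50 is the mean of three determinations.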

In assay [11] the test system is A549. Kind of assay: Cytotoxicity against human A549 cells after 72 hrs by MTT assay. The assay is classed as functional, cell-based. Conditions: A549, 72 h. The method in brief:
as §2

A short description of assay [12]: Cytotoxicity against human MKN45 cells after 72 hrs by MTT assay. To be noted: MKN-45, 72 h.
Assay [13] is described as follows: Cytotoxicity against human H460 cells after 72 hrs by MTT assay. Conditions: NCI-H460, 72 h.
For assay [14], the target named is Hepatocyte growth factor receptor (Homo sapiens, UniProt P08581). Kind of assay: Inhibition of c-Met (unknown origin) using poly (Glu, Tyr) 4:1 after 30 mins by HTRF assay.
Assay [15] concerns HT-29. The assay is described as follows: Cytotoxicity against human HT-29 cells after 72 hrs by MTT assay. To be noted: HT-29, 72 h.

With `COc1cc2c(Oc3ccc(N/C=C4\C(=O)NC(=O)N(c5ccc(C)cc5)C4=O)cc3F)ccnc2cc1OCCCN1CCCC1`, the “Ratio IC50” value in [1] amounted to 1.7; in assay [2], 1.8; in [3] it was 3.7; in assay [4], 1.2. Besides, the IC50 in assay [5] was above 100000 nM; in [6], 652 nM; in assay [7], 531 nM; in assay [8], 496 nM; in [9], 384 nM; in [10] it was 640 nM. For the same compound, the IC50 was 72 nM in assay [11]; 57 nM in [12]; 51 nM in [13]; 1.15 nM in [14]; 130 nM in [15].
For `COc1cc2c(Oc3ccc(N/C=C4\C(=O)NC(=O)N(c5ccccc5)C4=O)cc3F)ccnc2cc1OCCCN1CCC(C)CC1`, the IC50 turned out to be 1420 nM in [10]; 390 nM in assay [11]; 46 nM in assay [12]; 170 nM in [13]; 3.84 nM in assay [14]; 280 nM in assay [15].
Take `COc1cc2c(Oc3ccc(N/C=C4\C(=O)NC(=O)N(c5ccccc5)C4=O)cc3F)ccnc2cc1OCCCN1CCCCC1`: the IC50 in assay [10] turned out to be 1300 nM; in [11], 510 nM; in assay [12] it was 280 nM; in assay [13] it was 220 nM; in [14] it was 4.31 nM; in assay [15], 160 nM.
With `COc1cc2c(Oc3ccc(N/C=C4\C(=O)NC(=O)N(c5ccc(F)c(Cl)c5)C4=O)cc3F)ccnc2cc1OCCCN1CCCCC1`, the IC50 in assay [10] amounted to 1000 nM; in [11], 180 nM; in [12], 40 nM; in assay [13] it was 80 nM; in [14], 3.15 nM; in assay [15], 200 nM.
Regarding `COc1cc(N2C(=O)NC(=O)/C(=C\Nc3ccc(Oc4ccnc5cc(OCCCN6CCCC6)c(OC)cc45)c(F)c3)C2=O)c(OC)cc1Cl`, the half-maximal inhibitory concentration (IC50) in assay [10] stood at 2800 nM; in assay [11], 380 nM; in assay [12], 350 nM; in assay [13], 710 nM; in assay [14] it was 16.8 nM; in assay [15], 9400 nM.
Consider `COc1cc2c(Oc3ccc(N/C=C4\C(=O)NC(=O)N(c5ccc(C)cc5)C4=O)cc3F)ccnc2cc1OCCCN1CCCCC1`, for which the IC50 in [10] is 1500 nM; in assay [11] it was 380 nM; in assay [12], 190 nM; in assay [13], 100 nM; in [14], 2.58 nM; in assay [15], 120 nM.
For `COc1cc2c(Oc3ccc(N/C=C4\C(=O)NC(=O)N(c5ccc(F)cc5)C4=O)cc3F)ccnc2cc1OCCCN1CCC(C)CC1`, the IC50 was found to be 3200 nM in assay [10]; 350 nM in [11]; 120 nM in assay [12]; 110 nM in assay [13]; 3.09 nM in assay [14]; 220 nM in [15].
As for `COc1cc2c(Oc3ccc(N/C=C4\C(=O)NC(=O)N(c5ccccc5)C4=O)cc3F)ccnc2cc1OCCCN1CCOCC1`, the IC50 was 4800 nM in assay [10]; 930 nM in assay [11]; 310 nM in [12]; 260 nM in assay [13]; 4.57 nM in assay [14]; 350 nM in [15].
For the compound `COc1cc(N2C(=O)NC(=O)/C(=C\Nc3ccc(Oc4ccnc5cc(OCCCN6CCC(C)CC6)c(OC)cc45)c(F)c3)C2=O)c(OC)cc1Cl`, the IC50 in assay [10] was found to be 3400 nM; in assay [11], 640 nM; in [12] it was 460 nM; in [13] it was 570 nM; in assay [14], 19.2 nM; in [15] it was 630 nM.
On to `COc1cc2c(Oc3ccc(N/C=C4\C(=O)NC(=O)N(c5c(C)cccc5C)C4=O)cc3F)ccnc2cc1OCCCN1CCCCC1`, for which the IC50 in [10] amounted to 1200 nM; in [11], 310 nM; in assay [12], 490 nM; in [13], 160 nM; in assay [14] it was 3.72 nM; in assay [15], 200 nM.
On to `COc1cc2c(Oc3ccc(N/C=C4\C(=O)NC(=O)N(c5ccc(C)cc5)C4=O)cc3F)ccnc2cc1OCCCN1CCC(C)CC1`, for which the concentration for half-maximal inhibition (IC50) in assay [10] amounted to 920 nM; in assay [11], 990 nM; in assay [12], 56 nM; in [13], 59 nM; in assay [14] it was 1.64 nM; in [15], 140 nM.
`COc1cc2c(Oc3ccc(N/C=C4\C(=O)NC(=O)N(c5ccc(F)c(Cl)c5)C4=O)cc3F)ccnc2cc1OCCCN1CCOCC1`: the half-inhibitory concentration (IC50) in assay [10] was 580 nM; in assay [11], 270 nM; in assay [12], 110 nM; in assay [13], 120 nM; in assay [14] it was 5.14 nM; in assay [15] it was 280 nM.
`COc1cc2c(Oc3ccc(N/C=C4\C(=O)NC(=O)N(c5ccc(F)cc5F)C4=O)cc3F)ccnc2cc1OCCCN1CCN(C)CC1`: the IC50 worked out at 1600 nM in assay [10]; 380 nM in [11]; 510 nM in assay [12]; 1170 nM in [13]; 8.35 nM in [14]; 1500 nM in assay [15].
For `COc1cc2c(Oc3ccc(N/C=C4\C(=O)NC(=O)N(c5ccc(F)c(Cl)c5)C4=O)cc3F)ccnc2cc1OCCCN1CCN(C)CC1`, the IC50 in [10] stood at 750 nM; in assay [11], 310 nM; in assay [12], 66 nM; in [13], 76 nM; in assay [14] it was 3.15 nM; in [15], 150 nM.
Turning to `COc1cc2c(Oc3ccc(N/C=C4\C(=O)NC(=O)N(c5ccc(C)cc5)C4=O)cc3F)ccnc2cc1OCCCN1CCOCC1`, the IC50 in assay [10] was found to be 8500 nM; in [11], 110 nM; in assay [12], 210 nM; in assay [13], 61 nM; in assay [14], 2.16 nM; in assay [15], 180 nM.

For orientation: IC50 means the concentration at which inhibition is half-maximal. The low end stands for inhibition by little substance, the high end for a need for much substance.

(Values after ChEMBL document CHEMBL3112515, “Discovery of novel 6,7-disubstituted-4-phenoxyquinoline derivatives bearing 5-(aminomethylene)pyrimidine-2,4,6-trione moiety as c-Met kinase inhibitors” (Bioorg Med Chem, 2014).)
